Results published in ChEMBL document CHEMBL3352604, “Development of novel azabenzofuran TRPA1 antagonists as in vivo tools” (Bioorg Med Chem Lett, 2014).
pEC50, pIC50: −log10 of the molar value. Values after ≈ are worked out from the molar mass of the structure shown. Active and inactive are the calls of the source. The calls are words filed in the database; no cut-off is given here.

What was measured:
[1] = target: T1, Transient receptor potential cation channel subfamily A member 1 (Rattus norvegicus, UniProt Q6RI86); experiment: Antagonist activity at rat TRPA1 assessed as inhibition of AITC-induced calcium uptake by [45Ca2+] fluorimetry assay
Method in brief: (§1)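 Antagonism read by 45Ca2+ fluorimetry in cells expressing rat or human TRPA1. IC50 determined. Where no IC50 was obtained, % inhibition was measured at a single 2 μM point.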

[2] = target: T2, Transient receptor potential cation channel subfamily A member 1 (Homo sapiens, UniProt O75762); experiment: Antagonist activity at human TRPA1 assessed as inhibition of AITC-induced calcium uptake by [45Ca2+] fluorimetry assay; method in brief: as §1
[3] = target: T1, Transient receptor potential cation channel subfamily A member 1; experiment: Agonist activity at rat TRPA1 by [45Ca2+] fluorimetry assay
[4] = target: T2, Transient receptor potential cation channel subfamily A member 1; experiment: Agonist activity at human TRPA1 by [45Ca2+] fluorimetry assay
[5] = Solubility in 0.01 N HCl solution in water; assay type: physicochemical
Method in brief: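 Solubility measured in 0.01 N hydrogen chloride solution in water.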

[6] = Solubility in PBS buffer at pH 7.4; assay type: physicochemical
Method in brief: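 Solubility measured in phosphate buffered saline, pH 7.4.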

[7] = Solubility in fasted state simulated intestinal fluid at pH 6.8; assay type: ADME
[8] = Clearance in human liver microsomes; assay type: ADME; settings: read-out: CLH
[9] = Clearance in rat liver microsomes; assay type: ADME; settings: read-out: CLH
[10] = Fraction unbound in rat plasma by equilibrium dialysis method; assay type: ADME, cell-free
[11] = Clearance in Sprague-Dawley rat at 0.5 mg/kg, iv; assay type: ADME, organism-based; parameters: dose 0.5 mg/kg, route intravenous; settings: in vivo
Method in brief: (§2)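 Male Sprague-Dawley rats (n = 3) given 0.5 mg/kg iv in DMSO.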

[12] = test system: Rattus norvegicus; experiment: Unbound clearance in Sprague-Dawley rat at 0.5 mg/kg, iv; assay type: ADME, organism-based; parameters: dose 0.5 mg/kg, route intravenous; settings: in vivo; method in brief: as §2
[13] = Volume of distribution at steady state in Sprague-Dawley rat at 0.5 mg/kg, iv; assay type: ADME, organism-based; parameters: dose 0.5 mg/kg, route intravenous; settings: in vivo, read-out: Vdss; method in brief: as §2
[14] = Half life in Sprague-Dawley rat at 0.5 mg/kg, iv; assay type: ADME, organism-based; parameters: dose 0.5 mg/kg, route intravenous; settings: in vivo; method in brief: as §2
[15] = test system: Rattus norvegicus; experiment: fCmax in fasted Sprague-Dawley rat at 30 mg/kg, po; assay type: ADME, organism-based; parameters: dose 30 mg/kg, route oral; settings: in vivo
Method in brief: (§3)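 Male Sprague-Dawley rats (n = 3) dosed po in 2% HPMC, 1% Tween 80 in H2O, pH 2.2 with MSA. Animals fasted during the PK study.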

[16] = Oral bioavailability in fasted Sprague-Dawley rat at 30 mg/kg; assay type: ADME, organism-based; settings: in vivo; method in brief: as §3
[17] = test system: Rattus norvegicus; experiment: fCmax in fed Sprague-Dawley rat at 100 mg/kg, po; assay type: ADME, organism-based; parameters: dose 100 mg/kg, route oral; settings: in vivo
Method in brief: (§4)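 Male Sprague-Dawley rats (n = 3) dosed po at 100 mg/kg in 2% HPMC, 1% Tween 80 in H2O, pH 2.2 with MSA. Animals fed during the PK study.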

[18] = Oral bioavailability in fed Sprague-Dawley rat at 100 mg/kg; assay type: ADME, organism-based; settings: in vivo; method in brief: as §4
[19] = Ratio of fCmax in fed Sprague-Dawley rat at 100 mg/kg, po to IC50 for antagonist activity at rat TRPA1 by [45Ca2+] fluorimetry assay
Method in brief: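 Male Sprague-Dawley rats (n = 3), fed, were given an oral dose in 2% HPMC, 1% Tween 80 in water, adjusted to pH 2.2 with MSA. The unbound Cmax from this PK study was divided by the rat TRPA1 IC50. That IC50 came from a 45Ca2+ fluorimetry antagonism assay in cells expressing rat TRPA1.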

[20] = test system: Plasma; experiment: Unbound plasma concentration in Harlan Sprague-Dawley rat model of AITC-induced flinching at 10 mg/kg, po after 1 hr; assay type: ADME, organism-based; parameters: dose 10 mg/kg, route oral; settings: in vivo
Method in brief: (§5)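 Male Harlan Sprague-Dawley rats dosed orally in 2% HPMC/1% Tween-80, with a 0.1% AITC paw challenge at 1 h. Unbound plasma concentration determined with n=8, 6 and 8 for the 10, 30 and 100 mg/kg doses respectively.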

[21] = test system: Plasma; experiment: Unbound plasma concentration in Harlan Sprague-Dawley rat model of AITC-induced flinching at 30 mg/kg, po after 1 hr; assay type: ADME, organism-based; parameters: dose 30 mg/kg, route oral; settings: in vivo; method in brief: as §5
[22] = test system: Plasma; experiment: Unbound plasma concentration in Harlan Sprague-Dawley rat model of AITC-induced flinching at 100 mg/kg, po after 1 hr; assay type: ADME, organism-based; parameters: dose 100 mg/kg, route oral; settings: in vivo; method in brief: as §5
[23] = Ratio of unbound plasma concentration in Harlan Sprague-Dawley rat model of AITC-induced flinching at 10 mg/kg, po after 1 hr to IC50 for antagonist activity at rat TRPA1 by [45Ca2+] fluorimetry assay; assay type: organism-based; parameters: dose 10 mg/kg, route oral; settings: in vivo
Method in brief: (§6)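 Male Harlan Sprague-Dawley rats were dosed orally in 2% HPMC/1% Tween-80. After 1 h, 0.1% AITC was injected into the left ventral hind paw. Unbound plasma concentration was measured (n=8 at 10 and 100 mg/kg, n=6 at 30 mg/kg) and divided by the rat TRPA1 IC50. That IC50 came from a 45Ca2+ fluorimetry antagonism assay in cells expressing rat TRPA1.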

[24] = Ratio of unbound plasma concentration in Harlan Sprague-Dawley rat model of AITC-induced flinching at 30 mg/kg, po after 1 hr to IC50 for antagonist activity at rat TRPA1 by [45Ca2+] fluorimetry assay; assay type: organism-based; parameters: dose 30 mg/kg, route oral; settings: in vivo; method in brief: as §6
[25] = Ratio of unbound plasma concentration in Harlan Sprague-Dawley rat model of AITC-induced flinching at 100 mg/kg, po after 1 hr to IC50 for antagonist activity at rat TRPA1 by [45Ca2+] fluorimetry assay; assay type: organism-based; parameters: dose 100 mg/kg, route oral; settings: in vivo; method in brief: as §6
[26] = test system: Rattus norvegicus; experiment: Effect on open filed activity in Harlan Sprague-Dawley rat model of AITC-induced flinching at 30 to 100 mg/kg, po; assay type: organism-based; parameters: dose 30-100 mg/kg, route oral; settings: in vivo
[27] = species: Rattus norvegicus; settings: Harlan Sprague-Dawley, 30 to 100 mg/kg
[28] = species: Rattus norvegicus; settings: Harlan Sprague-Dawley, 100 mg/kg

T2 sequence (O75762 whole entry): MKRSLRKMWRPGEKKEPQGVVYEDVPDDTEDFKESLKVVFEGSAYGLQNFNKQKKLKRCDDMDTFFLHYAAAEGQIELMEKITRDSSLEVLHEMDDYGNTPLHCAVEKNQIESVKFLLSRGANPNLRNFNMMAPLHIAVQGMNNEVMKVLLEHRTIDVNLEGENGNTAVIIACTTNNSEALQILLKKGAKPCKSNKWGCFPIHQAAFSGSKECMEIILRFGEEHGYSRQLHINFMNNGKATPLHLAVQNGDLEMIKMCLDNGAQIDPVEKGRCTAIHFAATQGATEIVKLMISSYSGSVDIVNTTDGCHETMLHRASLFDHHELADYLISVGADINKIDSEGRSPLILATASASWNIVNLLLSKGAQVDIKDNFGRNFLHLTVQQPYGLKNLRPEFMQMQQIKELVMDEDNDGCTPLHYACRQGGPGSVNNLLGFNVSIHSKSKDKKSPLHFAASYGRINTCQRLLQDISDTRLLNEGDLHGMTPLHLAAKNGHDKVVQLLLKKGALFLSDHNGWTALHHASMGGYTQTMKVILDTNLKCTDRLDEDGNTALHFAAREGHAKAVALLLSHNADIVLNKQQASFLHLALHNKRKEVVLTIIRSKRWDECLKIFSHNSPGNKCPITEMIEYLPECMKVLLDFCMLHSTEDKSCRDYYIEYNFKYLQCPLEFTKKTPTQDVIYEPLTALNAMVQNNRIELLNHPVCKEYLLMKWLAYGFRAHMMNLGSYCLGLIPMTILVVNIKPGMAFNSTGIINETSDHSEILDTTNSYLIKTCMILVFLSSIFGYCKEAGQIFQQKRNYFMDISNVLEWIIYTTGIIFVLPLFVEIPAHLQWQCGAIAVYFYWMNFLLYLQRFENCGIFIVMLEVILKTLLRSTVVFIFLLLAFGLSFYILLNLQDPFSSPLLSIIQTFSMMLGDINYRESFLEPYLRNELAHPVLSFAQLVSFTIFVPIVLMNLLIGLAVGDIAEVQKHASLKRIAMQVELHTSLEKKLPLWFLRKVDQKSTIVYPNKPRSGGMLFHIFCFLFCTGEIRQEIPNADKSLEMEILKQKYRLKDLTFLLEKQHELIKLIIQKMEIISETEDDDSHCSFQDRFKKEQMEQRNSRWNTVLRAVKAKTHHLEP
T1 sequence (Q6RI86 whole entry): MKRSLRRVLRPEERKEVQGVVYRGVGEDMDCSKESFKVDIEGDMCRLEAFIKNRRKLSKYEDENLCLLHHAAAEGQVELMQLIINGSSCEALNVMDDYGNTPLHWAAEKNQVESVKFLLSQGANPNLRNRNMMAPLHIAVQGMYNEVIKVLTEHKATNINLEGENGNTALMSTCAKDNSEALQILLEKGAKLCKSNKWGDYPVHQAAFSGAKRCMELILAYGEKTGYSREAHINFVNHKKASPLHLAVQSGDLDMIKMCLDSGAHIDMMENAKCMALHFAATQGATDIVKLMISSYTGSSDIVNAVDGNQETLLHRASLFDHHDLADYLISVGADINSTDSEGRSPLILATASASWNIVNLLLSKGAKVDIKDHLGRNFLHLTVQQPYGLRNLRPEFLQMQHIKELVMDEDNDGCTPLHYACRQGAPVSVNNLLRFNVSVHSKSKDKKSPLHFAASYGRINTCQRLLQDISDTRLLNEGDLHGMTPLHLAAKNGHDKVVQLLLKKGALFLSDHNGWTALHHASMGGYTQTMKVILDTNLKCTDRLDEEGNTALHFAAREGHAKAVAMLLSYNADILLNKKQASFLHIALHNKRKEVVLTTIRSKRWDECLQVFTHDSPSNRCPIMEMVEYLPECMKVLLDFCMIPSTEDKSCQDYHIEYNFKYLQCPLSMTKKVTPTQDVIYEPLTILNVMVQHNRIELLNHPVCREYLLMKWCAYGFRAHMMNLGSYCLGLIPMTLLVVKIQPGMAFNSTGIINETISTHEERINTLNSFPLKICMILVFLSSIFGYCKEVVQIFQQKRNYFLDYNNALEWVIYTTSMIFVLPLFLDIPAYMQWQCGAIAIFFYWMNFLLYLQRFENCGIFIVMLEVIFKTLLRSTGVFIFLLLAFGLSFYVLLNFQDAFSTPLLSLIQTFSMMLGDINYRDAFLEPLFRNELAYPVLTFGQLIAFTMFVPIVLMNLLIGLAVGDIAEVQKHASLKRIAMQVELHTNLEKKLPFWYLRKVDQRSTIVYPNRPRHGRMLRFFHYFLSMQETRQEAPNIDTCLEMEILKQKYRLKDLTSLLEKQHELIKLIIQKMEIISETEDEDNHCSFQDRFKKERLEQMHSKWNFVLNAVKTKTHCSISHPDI

With `COCCCOc1cccc([C@H]2NC(=S)Nc3c2oc2ncccc32)c1` as the molecule, how does the pIC50 [1] read?
The pIC50 was 7.35.

What about the pIC50 [2] of the same molecule?
The pIC50 was 6.77.

What about the pEC50 [3] of the same molecule?
The pEC50 was under 4.40.

What about the pEC50 [4] of the same molecule?
Its pEC50 is under 4.40.

What about the solubility [5] of the same molecule?
Its solubility is 28 µg/mL (≈ 75.8 µM).

And the solubility [6]?
The solubility was 21 µg/mL (≈ 56.8 µM).

And the solubility [7]?
Its solubility is 46 µg/mL (≈ 125 µM).

And the microsomal CLint [8]?
Its microsomal CLint is 30 µL/min/mg.

And the microsomal CLint [9]?
Its microsomal CLint is 90 µL/min/mg.

What about the fraction unbound [10] of the same molecule?
Its fraction unbound is 0.085.

And the clearance [11]?
The clearance was 50 mL/min/kg.

And the CL free [12]?
The CL free was 600 mL/min/kg.

And the Vd [13]?
The Vd was 4 L/kg.

What about the half-life [14] of the same molecule?
The half-life was 1.2 h.

What about the fCmax [15] of the same molecule?
The fCmax was 0.082 µM.

And the bioavailability [16]?
Its bioavailability is 13%.

And the fCmax [17]?
Its fCmax is 0.612 µM.

And the bioavailability [18]?
Its bioavailability is 79%.

What about the Ratio [19] of the same molecule?
Its Ratio is 14.

And the “Cp(f)” value [20]?
Its value is 48 nM.

And the “Cp(f)” value [21]?
The value was 220 nM.

What about the “Cp(f)” value [22] of the same molecule?
The value was 740 nM.

What about the Ratio [23] of the same molecule?
The Ratio was 1.

And the Ratio [24]?
Its Ratio is 5.

What about the Ratio [25] of the same molecule?
The Ratio was 16.

What about the Activity [26] of the same molecule?
Its Activity is “Non-toxic”.

And the inhibition [27]?
The inhibition was “Active”.

With `COCCCOc1cccc([C@H]2NC(=S)Nc3c2oc2ccccc32)c1` as the molecule, how does the pIC50 [1] read?
The pIC50 was 6.64.

And the pIC50 [2]?
Its pIC50 is 6.23.

And the pEC50 [3]?
Its pEC50 is under 4.40.

What about the pEC50 [4] of the same molecule?
Its pEC50 is under 4.40.

And the solubility [5]?
The solubility was 1 µg/mL (≈ 2.71 µM).

And the solubility [6]?
The solubility was 1 µg/mL (≈ 2.71 µM).

What about the solubility [7] of the same molecule?
The solubility was 23 µg/mL (≈ 62.4 µM).

And the microsomal CLint [8]?
Its microsomal CLint is 90 µL/min/mg.

What about the microsomal CLint [9] of the same molecule?
Its microsomal CLint is 350 µL/min/mg.

With `COCCCOc1cccc(C2NC(=S)Nc3c2oc2c(F)cccc32)c1` (stereo not given) as the molecule, how does the pIC50 [1] read?
The pIC50 was 6.85.

And the pIC50 [2]?
The pIC50 was 6.70.

What about the pEC50 [3] of the same molecule?
The pEC50 was under 4.40.

What about the pEC50 [4] of the same molecule?
The pEC50 was under 4.40.

What about the solubility [5] of the same molecule?
Its solubility is 14 µg/mL (≈ 36.2 µM).

What about the solubility [6] of the same molecule?
Its solubility is 17 µg/mL (≈ 44 µM).

What about the solubility [7] of the same molecule?
The solubility was 66 µg/mL (≈ 171 µM).

And the microsomal CLint [8]?
Its microsomal CLint is 70 µL/min/mg.

What about the microsomal CLint [9] of the same molecule?
Its microsomal CLint is 140 µL/min/mg.

With `O=C1C2=C(NC(=S)NC2c2cccc(OCc3cccnc3)c2)c2ccccc21` (stereo not given) as the molecule, how does the pIC50 [1] read?
Its pIC50 is 6.44.

And the pIC50 [2]?
The pIC50 was 6.15.

What about the pEC50 [3] of the same molecule?
The pEC50 was under 4.40.

What about the pEC50 [4] of the same molecule?
Its pEC50 is under 4.40.

What about the solubility [5] of the same molecule?
The solubility was 140 µg/mL (≈ 350 µM).

What about the solubility [6] of the same molecule?
Its solubility is 1 µg/mL (≈ 2.5 µM).

What about the solubility [7] of the same molecule?
The solubility was 15 µg/mL (≈ 37.5 µM).

What about the microsomal CLint [8] of the same molecule?
The microsomal CLint was 150 µL/min/mg.

What about the microsomal CLint [9] of the same molecule?
Its microsomal CLint is 250 µL/min/mg.

Which results are given for `O=C1C2=C(NC(=S)NC2c2cccc(OCc3ccccn3)c2)c2ccccc21` (stereo not given)?
pIC50 [1]: 6.64; pIC50 [2]: 6.52; pEC50 [3]: < 4.40; pEC50 [4]: < 4.40; solubility [5]: 1 µg/mL (≈ 2.5 µM); solubility [6]: 10 µg/mL (≈ 25 µM); solubility [7]: 200 µg/mL (≈ 501 µM); microsomal CLint [8]: 180 µL/min/mg; microsomal CLint [9]: 310 µL/min/mg

Which results are given for `S=C1Nc2c(oc3ncccc23)C(c2cccc(OCc3cccnc3)c2)N1` (stereo not given)?
pIC50 [1]: 5.89; pIC50 [2]: 6.03; pEC50 [3]: < 4.40; pEC50 [4]: < 4.40; solubility [5]: 200 µg/mL (≈ 515 µM); solubility [6]: 15 µg/mL (≈ 38.6 µM); solubility [7]: 21 µg/mL (≈ 54.1 µM); microsomal CLint [8]: 100 µL/min/mg; microsomal CLint [9]: 40 µL/min/mg

With `COCCCOc1cccc([C@@H]2NC(=S)Nc3c2oc2ncccc32)c1` as the molecule, how does the pIC50 [2] read?
Its pIC50 is under 4.40.

What about the “Cp(f)” value [22] of the same molecule?
Its value is 370 nM.

And the inhibition [28]?
Its inhibition is “inactive”.
